Arrestin-AP2 inh – inhibitors of beta-arrestin/AP2 binding, primary screen, biochemical, GPCR trafficking, flow cytometry; beta-arrestin 1 C-terminal peptide binding to AP2 beta2-adaptin appendage (human); FITC-arrestin peptide / GST-AP2 beads; AP2 beta2 appendage carries R879A mutation; inhibition, % at 10 µM; 340,000 compounds, 0.31% hits; AID 504490, 2011;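 active = inhibition above a set limit, near 3 SD of compounds lacking own fluorescence, cut at about 54% in these data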;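 note: plate controls were DMSO wells for no effect and 5 µM unlabelled arrestin peptide for full effect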
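Test system: GST-tagged AP2 beta2-adaptin appendage (R879A) on 4 µm glutathione beads; also added: fluorescein-tagged arrestin peptide at 50 nM final; timing: 12 min plus 1 h, RT; signal: flow cytometry, FL1 (488/535 nm); read-out: percent drop in bead-associated FITC signal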
DAGLB inhibitor – DAGLB lipase inhibitors, primary screen, biochemical, fluorescence, HTS | inhibition, % at 5.17 µM | HEK293T DAGLB membrane lysate, EnzChek fluorogenic substrate | AID 504411, 2011 | 340,000 compounds, 0.059% hits | Diacylglycerol lipase-beta (Homo sapiens), Q8NCG7; in the data active = inhibition above about 34%;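 note: 0% = enzyme with vehicle and 100% = wells lacking enzyme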
HTR5A ag – HTR5A agonists in luminescence cell assay, primary screen, counter-screen for OPRM1-OPRD1 heterodimer agonist project, full-deck HTS. 340,000 compounds, 0.61% hits. activation, % at 9.3 µM. AID 504692, 2011. cell-based. 5-hydroxytryptamine receptor 5A (Homo sapiens), P47898; in the data active = activation mostly above about 9.5%, no sharp cut-off; inactive = mostly below about 7.6%;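 note: 0% = cells with vehicle only and 100% = reference agonist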
Target sequence (P47898 whole entry, looked up): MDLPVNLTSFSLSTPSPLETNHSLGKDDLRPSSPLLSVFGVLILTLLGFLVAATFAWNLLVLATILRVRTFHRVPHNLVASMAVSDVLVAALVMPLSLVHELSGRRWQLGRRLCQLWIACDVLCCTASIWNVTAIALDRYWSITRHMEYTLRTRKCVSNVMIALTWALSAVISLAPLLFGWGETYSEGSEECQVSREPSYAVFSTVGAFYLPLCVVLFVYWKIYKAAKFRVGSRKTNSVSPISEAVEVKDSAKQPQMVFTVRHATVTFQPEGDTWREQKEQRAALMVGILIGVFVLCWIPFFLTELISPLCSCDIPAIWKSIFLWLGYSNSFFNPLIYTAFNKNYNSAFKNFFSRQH
OPRM1-OPRD1 ag – agonists of OPRM1-OPRD1 heterodimerization, primary screen, cell-based, luminescence. cells. activation, % at 9.3 µM. 340,000 compounds, 0.3% hits. Mu-type opioid receptor (Homo sapiens) + Delta-type opioid receptor (Homo sapiens), …. AID 504326, 2011; in the data active = activation above about 18%;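 note: 0% = vehicle-treated cells and 100% = reference agonist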
HTR5A inv ctr – HTR5A inverse agonists in luminescence cell assay, primary screen, counter-screen for OPRM1-OPRD1 heterodimer inverse agonist project, full-deck HTS | 5-hydroxytryptamine receptor 5A (Homo sapiens), P47898 | HTR5A cell line, inverse agonism | inhibition, % at 9.3 µM | 340,000 compounds, 0.083% hits | AID 504634, 2011; in the data active = inhibition mostly above about 23%, no sharp cut-off; inactive = mostly below about 18%;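 note: 0% = cells with DMSO and 100% = no-cell wells with DMSO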
OPRM1-OPRD1 inv – inverse agonists of MOR-DOR heterodimerization, primary screen, cell-based, luminescence. cell-based MOR-DOR heterodimer luminescence, inverse agonism. 340,000 compounds, 0.21% hits. inhibition, % at 9.3 µM. Mu-type opioid receptor (Homo sapiens) + Delta-type opioid receptor (Homo sapiens), …; in the data active = inhibition above about 22%, passing the limit was not always enough;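 note: 0% = cells with DMSO and 100% = wells without cells with DMSO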
Arr AP2 CP1 – inhibitors of arrestin peptide binding to AP2, confirmation, biochemical, cherry pick 1, flow cytometry beads. shares compounds with Arrestin-AP2 inh. GST-AP2 beads, FITC arrestin peptide binding; GST-fused beta2-adaptin appendage, R879A mutant. inhibition, % at 10 µM. 1,300 compounds, 2% hits. AID 504908, 2011;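 active = inhibition above a set limit, roughly 3 SD of non-fluorescent compound noise, cut at about 38% in these data; inactive = inhibition at or below that limit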;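 note: loss of bead fluorescence from 50 nM FITC arrestin peptide bound to appendage; 0% = negative control wells and 100% = excess unlabelled arrestin peptide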
GST GSH counter – GST-fluorescein capture on glutathione beads, confirmation, artefact control for arrestin-AP2 inhibitor project, biochemical, cherry pick 1, flow cytometry; shares compounds with Arrestin-AP2 inh; GST-fluorescein binding to GSH beads, fluorescence, counter-screen; inhibition, % at 10 µM; 1,300 compounds, 2% hits;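 active = inhibition above 50%, about 3 SD of the inhibition seen with non-fluorescent compounds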;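 note: fluorescein maleimide labelled GST captured on 4 micron glutathione beads; higher means more loss of bead fluorescence from quenching or blocked binding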
Numbers without * were called inactive; . = not tested or not shown. Sampled rows, rich in hits. Any-hit rate of the full collection: about 1.4%.

SMILES	Arrestin-AP2 inh	DAGLB inhibitor	HTR5A ag	OPRM1-OPRD1 ag	HTR5A inv ctr	OPRM1-OPRD1 inv	Arr AP2 CP1	GST GSH counter
COc1ccc(CN(Cc2cc3cc4c(cc3[nH]c2=O)OCO4)C(=O)NC2CCCCC2)cc1	-1	6	-4	-1	-10	4	3	-5
N#Cc1cnc2nc1NCCCCCCC2	.	1	.	.	.	.	.	.
CC(=O)N1CCOc2ccc(S(=O)(=O)N3CCC(C(=O)NCc4ccc(Cl)cc4)CC3)cc21	.	4	.	.	.	.	.	.
COC(=O)[C@H]1C[C@H](OC(=O)NCc2ccco2)[C@@]2(O)CN(S(=O)(=O)c3ccc(C)cc3)CC2[C@H]1C(=O)OC (stereo partly specified)	.	0	.	.	.	.	.	.
CNCc1cc(Br)c(OCC(=O)Nc2ccccc2OC)c(OC)c1	8	3	4	0	-11	2	.	.
CCc1ccccc1NC(=O)Nc1cnccn1	45	0	-3	-1	2	6	-12	-6
COc1ccc2c(c1)CC=C1C2CCC2(C)C(=O)C(=NO)CC12 (stereo unspecified)	-24	-3	8	4	-30	-18	.	.
COc1ccc(S(=O)(=O)NC2CC2)cc1Br	4	-2	1	-1	-4	4	.	.
CC(C)(C)c1ccccc1OCC(=O)NCc1ccccc1	64*	-3	-2	6	8	-30	4	-8
COc1ccc(NC(=O)Nc2cnccn2)cc1OC	-9	0	4	-2	-9	8	-3	8
Cc1cc(C)c(C)c(C(=O)C(=O)c2ccccc2)c1	-6	-2	-1	-2	4	8	.	.
COc1ccc(-c2nnc(NC(=O)CS(=O)(=O)c3ccc(F)cc3)o2)c(OC)c1	3	2	-1	-3	9	14	.	.
COc1ccccc1NS(=O)(=O)c1cccc(C(=O)NCC2(N3CCCCC3)CCCCC2)c1	-7	3	2	0	16	3	8	-9
COC(=O)[C@@H](Cc1c[nH]c2ccccc12)NCc1cccc(B(O)O)c1	1	-4	3	-2	-12	8	.	.
Cn1cc(C=CC(=O)O)c2nccnc21	.	0	.	.	.	.	.	.
CCSc1nnc(NC(=O)C2C3CCC(C3)C2C(=O)O)s1 (stereo unspecified)	60*	1	0	-1	-1	4	3	-14
CC(=O)c1ccccc1NC(=O)c1cc(S(=O)(=O)N2CCOCC2)ccc1N1CCCC1	-1	-2	-1	-3	2	13	1	-7
COC(=O)c1cc(NC(=O)c2ccc(Cn3cc(Cl)cn3)o2)cc(C(=O)OC)c1	-8	-1	-4	-1	15	4	.	.
Cc1ccc(C(=O)OCC(=O)c2ccc(Br)cc2)cc1S(=O)(=O)N1CCOCC1	1	-3	6	-3	-3	11	.	.
O=C(CCNC(=O)c1ccc(Br)cc1)NCc1ccccc1F	55*	0	0	0	30	2	-6	-1
COc1cc(O)c(C(=O)CC(=O)c2ccncc2)c(OC)c1	-3	-2	-4	-3	18	16	.	.
Cn1c(SCC(=O)Nc2cccc(F)c2)nc2c([nH]c3ccccc32)c1=O	17	-1	-1	0	3	-2	.	.
O=c1[nH]cc(CCCc2ccccc2)c(=O)[nH]1	.	-1	.	.	.	.	.	.
COc1cc(/C=C(/C#N)c2nc3ccccc3[nH]2)ccc1OCC(=O)Nc1ccccc1C	2	1	2	6	-8	-35	.	.
COc1cc(/C=C(\C#N)c2nc3ccccc3[nH]2)ccc1OC(=O)c1ccco1	97*	1	1	-1	-7	4	13	-5
SMILES	Arrestin-AP2 inh	DAGLB inhibitor	HTR5A ag	OPRM1-OPRD1 ag	HTR5A inv ctr	OPRM1-OPRD1 inv	Arr AP2 CP1	GST GSH counter
CCCCOc1ccc(C(=O)OCC(=O)c2c(N)n(C)c(=O)n(C)c2=O)cc1	-8	-2	6	-2	20	9	-1	5
CC(=O)Nc1nnc(S(=O)(=O)N2CCN(c3ccc(Cl)cc3[N+](=O)[O-])CC2)s1	56*	14	4	1	2	-7	20	-17
C[C@@H]1CN([C@@H](C)CO)C(=O)c2cc(-c3cccnc3)cnc2O[C@H]1CN(C)C(=O)c1cccc(F)c1	.	0	.	.	.	.	.	.
CCN(CC)CCN(Cc1cc2cc3c(cc2[nH]c1=O)OCCO3)C(=O)NC1CCCCC1	5	0	-5	-1	-16	6	8	-8
CCCCc1ccc(NC(=O)CC(C)=O)cc1	-4	4	0	-2	3	13	-9	1
O=C1C(Br)=C(c2ccccc2)C(c2ccccc2)=C1c1ccccc1	24	0	0	-1	0	6	.	.
Cc1ccc2cc(CN(CC3CCCO3)C(=O)NC3CCCCC3)c(=O)[nH]c2c1C (stereo unspecified)	12	4	0	2	12	-12	-2	-4
O=C(NCC1COc2ccccc2O1)c1ccc(NC(=O)C(c2ccccc2)c2ccccc2)cc1 (stereo unspecified)	99*	0	-3	0	0	1	35	5
COc1ccc(CC(=O)NNC2=Nc3cccc4cccc2c34)cc1	58*	.	.	.	.	.	2	-3
Cc1cc(C)c2[nH]c(O)c(N=NC(=S)NCC3CCCO3)c2c1 (stereo unspecified)	-1	9	-2	-1	17	8	.	.
CCCCc1cc(=O)oc2c(CN3CCN(C)CC3)c(O)ccc12	54*	5	3	-1	-13	3	-9	-5
COc1ccc(C(C(=O)NC2CCCC2)N(C(=O)c2ccoc2C)c2ccc(C)cc2)cc1 (stereo unspecified)	5	-3	4	4	-4	-24	.	.
Cc1cccc(NC(=O)CSc2nncn2N)c1C	.	0	.	.	.	.	.	.

From PubChem BioAssay
